High-throughput results as filed in PubChem.
TRPC6 inh: mouse TRPC6 channel inhibitors, primary screen, cell-based, HEK293, membrane potential dye; Short transient receptor potential channel 6 (Mus musculus), Q61143; ACh-evoked depolarization; hits give low values; B-score at 10 µM; actives 1.1% (n = 310,000);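 active means B-score under library mean minus 3 SD, initial fluorescence not abnormally high, positive integrated signal ratio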;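 further: B-score derived from integrated fluorescence ratio over the kinetic read; more negative B-score means stronger inhibition of depolarization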
TRPC4 act: activators of mouse TRPC4 channel, primary screen, Fluo4 calcium, HEK293 TRPC4beta/mu-opioid cells | AID 2237, 2010 | Fluo4 calcium fluorescence; hits give high values | Short transient receptor potential channel 4 (Mus musculus), Q9QUQ5 | B-score at 10 µM | actives 0.49% (n = 310,000);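 active means B-score above 5 SD of library B-scores, and initial fluorescence ratio not above library mean plus 5 SD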;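 further: positive B-score marks a calcium rise read as TRPC4 activation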
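system = HEK293 cells stably co-expressing mouse TRPC4beta and mu-opioid receptor | schedule = Fluo4 dye loading 45 min at room temperature, 110 s recording | measure = B-scored integrated calcium fluorescence ratio | signal = Fluo4 calcium-sensitive dye fluorescence, kinetic, 1 Hz baseline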
TRPC4 block: inhibitors of mouse TRPC4 channel, primary screen, Fluo4 calcium, HEK293 TRPC4beta/mu-opioid cells; Short transient receptor potential channel 4 (Mus musculus), Q9QUQ5; DAMGO-evoked Fluo4 calcium flux; hits give low values; B-score at 10 µM; actives 0.39% (n = 300,000); AID 2247, 2010;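 active means B-score over 3 SD under the library average, no early fluorescence shift, positive overall ratio signal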
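test system = HEK293 cells with stable TRPC4beta plus mu-opioid receptor expression | detection = Fluo4 Ca2+ flux fluorescence | read-out = integrated fluorescence ratio relative to baseline, converted to per-well B score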
TRPC4 PAM: positive allosteric modulators of TRPC4, primary screen, cell-based, mouse TRPC4beta, HEK293 mu-opioid, Fluo-4 calcium; Short transient receptor potential channel 4 (Mus musculus), Q9QUQ5; DAMGO EC20, Fluo-4 Ca2+ flux; hits give high values; B-score at 10 µM; actives 0.42% (n = 310,000); AID 2227, 2009;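 active means B-score of calcium response area above 5 SD of library B-scores, with initial fluorescence ratio within 5 SD of library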;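 further: B-score of integrated fluorescence ratio over time as area under calcium response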
TRPC6 activator: mouse TRPC6 channel activators, primary screen, cell-based, HEK293, membrane potential dye; AID 2550, 2010; Short transient receptor potential channel 6 (Mus musculus), Q61143; B-score at 10 µM; actives 0.13% (n = 310,000); HEK293-TRPC6 membrane potential dye fluorescence; hits give high values;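 active means B-score of the integrated fluorescence ratio above library mean plus 3 SD, and starting fluorescence ratio within library mean plus 5 SD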;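 further: higher score means more depolarization so channel activation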
TRPC4 sel inh 2: mouse TRPC4 off-target activity of TRPC6 inhibitors, second screen | shares compounds with TRPC6 inh | HEK293 TRPC4/MOR, membrane potential dye fluorescence; channel activated by saturating DAMGO dose | inhibition, % at 10 µM | actives 42% (n = 920) | AID 2776;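 active means compounds whose fluorescence signal differed from control wells by over 3 SD, either direction, in both duplicate plates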
TRPC4 spec: mouse TRPC4 modulation by TRPC6 hits, confirmation, selectivity assay for TRPC6 inhibitor project, cell-based, HEK293 TRPC4/mu-opioid, membrane potential dye; shares compounds with TRPC6 inh; membrane potential fluorescence; activity change, negative = inhibition, % at 10 µM; actives 61% (n = 920); AID 2777, 2010;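 active means rise or fall in signal beyond 3 SD of buffer-only wells in both replicate plates, either sign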;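 further: integrated kinetic ratio of fluorescence range over baseline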
HEK293 MPD ctr 2-1: nonspecific membrane potential effects, parental HEK293, confirmation, counter-screen for TRPC6 inhibitor project, cell-based, second counter screen; shares compounds with TRPC6 inh; parental HEK293 membrane potential dye fluorescence; maximal acetylcholine challenge after compound addition; signal change vs control, % at 10 µM; actives 31% (n = 920);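 active means membrane potential signal moving either way by over 3 SD of the maximum-effect control, in both duplicate plates, meaning non-specific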
HEK293 MPD ctr-1: membrane potential modulation in parental HEK293, confirmation, counter-screen for TRPC6 inhibitor project, cell-based; shares compounds with TRPC6 inh; parental HEK293 membrane potential dye fluorescence; membrane potential signal change, % at 10 µM; actives 60% (n = 920); AID 2780, 2010;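 active means membrane potential signal shifting up or down by more than 3 SD of buffer-only wells, on both duplicate plates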
HEK293 MPD ctr-2: parental HEK293 membrane potential modulation, confirmation, counter-screen for TRPC6 modulator project, cell-based. actives 51% (n = 2,400). AID 488924, 2010. membrane potential signal change, % at 10 µM. shares compounds with TRPC6 inh. membrane potential dye fluorescence;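 active means membrane potential signal moves up or down beyond 5 SD from buffer-only wells, on both duplicate plates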
HEK293 MPD ctr 2-2: second check of TRPC6 modulator effects in parental HEK293 cells | shares compounds with TRPC6 inh | membrane potential dye fluorescence; after compound, maximal acetylcholine stimulation | inhibition, % at 10 µM | actives 14% (n = 2,400) | AID 488926;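 active means membrane potential signal drops by more than 5 SD from the mean control signal, in both duplicate plates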;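 further: plate controls were acetylcholine ECmax control wells for no effect and buffer only wells for full effect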
TRPC4/MOR mod: TRPC4 modulation by TRPC6 hit compounds, confirmation, selectivity assay for TRPC6 modulator project, cell-based, HEK293 TRPC4/mu-opioid, membrane potential dye, mouse. shares compounds with TRPC6 inh. membrane potential fluorescence. percent change from control (negative = decrease, positive = increase), % at 10 µM. actives 69% (n = 2,400);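 active means membrane potential signal moved up or down beyond 5 SD of buffer control wells, in both duplicate plates, actives on both sides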;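 further: plate controls were assay buffer wells for no effect and DAMGO maximal-effect wells for full effect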
TRPC4/MOR inh 2: second check of whether TRPC6 modulators also affect mouse TRPC4. shares compounds with TRPC6 inh. HEK293 TRPC4/mu-opioid, membrane potential dye fluorescence; stimulated with maximal-effect DAMGO. inhibition, % at 10 µM. actives 55% (n = 2,400);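 active means drop in membrane potential signal beyond 5 SD of the control wells in both duplicate plates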;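 further: TRPC4 counter screen for TRPC6 hits run under conditions tuned for TRPC6 not TRPC4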
TRPC6 block conf: mouse TRPC6 channel inhibitors, confirmation, HEK293 cells, membrane potential dye, duplicate | ACh-evoked depolarization | AID 488960, 2010 | shares compounds with TRPC6 inh | actives 43% (n = 3,300) | inhibition, % at 10 µM;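 active means fluorescence ratio falls more than 5 SD below the full-stimulation control mean, in both duplicate runs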;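 further: integrated fluorescence ratio of peak minus minimum over baseline after agonist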
TRPC6 act conf: mouse TRPC6 channel activators, confirmation, HEK293 cells, membrane potential dye, duplicate. shares compounds with TRPC6 inh. HEK293-TRPC6 membrane potential dye fluorescence, FDSS. activation, % at 10 µM. actives 11% (n = 2,800). AID 488961, 2010;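 active means ratio signal rise beyond 5 SD above unstimulated control wells' mean, seen in both duplicate runs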;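 further: plate controls were buffer EC0 wells for no effect and acetylcholine ECmax response for full effect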
An asterisk follows results filed as active; i = inactive; nt = not tested or not shown; + = active, no number. The list is not random: actives were taken first. Their share in the collection is about 2.3%.

SMILES	TRPC6 inh	TRPC4 act	TRPC4 block	TRPC4 PAM	TRPC6 activator	HEK293 MPD ctr-2	HEK293 MPD ctr 2-2	TRPC4/MOR mod	TRPC4/MOR inh 2	TRPC6 block conf	TRPC6 act conf	others
COC(=O)c1ccccc1Nc1ccnc(Cl)n1	i	i	i	i	i	nt	nt	nt	nt	nt	nt
O=C(CC1CC2CCC1C2)NCCc1ccc(Cl)cc1 (stereo not drawn)	i	i	i	i	i	nt	nt	nt	nt	nt	nt
COc1ccc(CCNc2c3ccccc3nc3ccccc23)cc1OC	-6.8*	i	i	i	i	nt	nt	nt	nt	i	i	TRPC4 sel inh 2=68%*;TRPC4 spec=-24%*;HEK293 MPD ctr 2-1=i;HEK293 MPD ctr-1=-412%*
O=C(NCc1ccccc1F)C1CCN(S(=O)(=O)c2ccccc2)CC1	i	i	i	i	i	nt	nt	nt	nt	nt	nt
c1ccc(-n2cc(CN3CCCC(CN4CCCC4)C3)c(-c3ccc4c(c3)OCO4)n2)cc1 (stereo not drawn)	-5.8*	i	i	i	i	i	i	i	73%*	i	i
O=C(NCc1ccco1)c1ccc([N+](=O)[O-])o1	i	i	i	i	i	nt	nt	nt	nt	nt	nt
CNc1nc(-c2ccc3c(c2)CCN3C(=O)CC(C)(C)C)c(C)s1	i	i	i	i	i	nt	nt	nt	nt	nt	nt
Cc1ccc(OCC(O)Cn2c(=N)n(Cc3ccccc3)c3ccccc32)cc1 (stereo not drawn)	-8.1*	i	i	i	i	nt	nt	nt	nt	i	i	TRPC4 sel inh 2=40%*;TRPC4 spec=11%*;HEK293 MPD ctr 2-1=258%*;HEK293 MPD ctr-1=8.5%*
CCOc1ccc(C(=O)C(C)OC(=O)c2nc(Cl)ccc2Cl)cc1 (stereo not drawn)	i	i	i	i	i	nt	nt	nt	nt	nt	nt
Cc1cc(C(N)=O)nn1-c1c(Cl)cc(Cl)cc1Cl	i	i	i	i	i	nt	nt	nt	nt	nt	nt
C[N+]1(CN2C(=O)C3C4C=CC(C4)C3C2=O)CCCCC1 (stereo not drawn)	-5.6*	i	i	i	i	i	i	i	i	48%*	i
COc1cccc(-c2nc(NCCN3CCOCC3)c3ccccc3n2)c1O	i	i	i	i	i	nt	nt	nt	nt	nt	nt
CS(=O)(=O)c1ccc(Cl)c(NC(=O)COC(=O)c2cccc(S(=O)(=O)N3CCCCC3)c2)c1	-5.7*	i	i	i	i	i	i	i	i	i	i
COC(=O)C1CN(C(=O)COc2cccc(C)c2C)c2ccccc2O1 (stereo not drawn)	-6*	i	i	i	i	98%*	i	14%*	i	i	i
CCN(CC)S(=O)(=O)c1cccc(NC(=O)CNC2CCCCCC2)c1	-6.5*	i	i	i	i	i	i	i	66%*	43%*	i
Cc1ccc(-c2csc(NC(=O)CSc3nc(C)cc(=O)[nH]3)n2)cc1	-7.7*	i	i	i	i	nt	nt	nt	nt	i	i	TRPC4 sel inh 2=i;TRPC4 spec=i;HEK293 MPD ctr 2-1=260%*;HEK293 MPD ctr-1=i
CCNc1nc(SCC(N)=O)nc2sc3c(c12)CCN(C)C3	-6.6*	i	i	i	i	-196%*	i	-38%*	43%*	52%*	i
CCn1ncc(C2=NOC(C(=O)Nc3cnn(C45CC6CC(CC(C6)C4)C5)c3)C2)c1C (stereo not drawn)	i	i	i	i	19*	i	i	i	i	nt	126%*
CC1Cc2ccccc2N1S(=O)(=O)c1cccc(C(=O)N2CCN(c3ncccn3)CC2)c1 (stereo not drawn)	i	i	i	i	21*	130%*	i	86%*	86%*	nt	174%*
COCCNC(=S)NNC(=O)c1cc(C2CC2)nc2ccccc12	i	i	i	i	i	nt	nt	nt	nt	nt	nt
O=C(N1CCCC1)C12CC3CCC(CC(C3)C1)C2	i	i	i	i	i	nt	nt	nt	nt	nt	nt
COc1ccc(/C=N/Nc2ccccn2)cc1OC	-5.8*	i	i	i	i	-121%*	i	-22%*	36%*	i	i
CCC[N+]1(CC#CCC(c2ccccc2)c2ccccc2)CCCCC1	-5.2*	i	i	i	i	i	i	12%*	i	42%*	i
